The IC50 is the point on the concentration scale where inhibition reaches its midpoint. A low value points to greater potency in that assay.

These results are taken from ChEMBL document CHEMBL1135657, “Novel dual inhibitors of AChE and MAO derived from hydroxy aminoindan and phenethylamine as potential treatment for Alzheimer's disease” (J Med Chem, 2002).

Assay [1] addresses T1, Amine oxidase [flavin-containing] A (Rattus norvegicus, UniProt P21396).
T1 sequence (P21396 whole entry): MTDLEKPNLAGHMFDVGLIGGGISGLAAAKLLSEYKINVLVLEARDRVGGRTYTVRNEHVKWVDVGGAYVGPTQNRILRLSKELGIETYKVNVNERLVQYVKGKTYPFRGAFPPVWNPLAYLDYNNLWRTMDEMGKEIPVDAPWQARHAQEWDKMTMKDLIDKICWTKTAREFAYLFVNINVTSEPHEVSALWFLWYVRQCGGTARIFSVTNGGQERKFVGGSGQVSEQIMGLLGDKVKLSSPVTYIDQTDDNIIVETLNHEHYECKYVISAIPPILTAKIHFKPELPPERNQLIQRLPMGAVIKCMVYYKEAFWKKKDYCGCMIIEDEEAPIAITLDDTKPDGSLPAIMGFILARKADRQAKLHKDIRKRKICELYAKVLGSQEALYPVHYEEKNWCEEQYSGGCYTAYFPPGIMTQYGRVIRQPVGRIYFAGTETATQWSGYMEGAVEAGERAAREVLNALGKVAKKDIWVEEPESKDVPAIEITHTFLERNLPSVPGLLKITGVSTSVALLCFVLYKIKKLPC
As to the kind of experiment: In vitro inhibitory concentration against Monoamine oxidase A of rat brain homogenates; value ranges from 4.7-16.8. Format: tissue-based.

In assay [2] the target is T2, Amine oxidase [flavin-containing] B (Rattus norvegicus, UniProt P19643).
T2 sequence (P19643 whole entry): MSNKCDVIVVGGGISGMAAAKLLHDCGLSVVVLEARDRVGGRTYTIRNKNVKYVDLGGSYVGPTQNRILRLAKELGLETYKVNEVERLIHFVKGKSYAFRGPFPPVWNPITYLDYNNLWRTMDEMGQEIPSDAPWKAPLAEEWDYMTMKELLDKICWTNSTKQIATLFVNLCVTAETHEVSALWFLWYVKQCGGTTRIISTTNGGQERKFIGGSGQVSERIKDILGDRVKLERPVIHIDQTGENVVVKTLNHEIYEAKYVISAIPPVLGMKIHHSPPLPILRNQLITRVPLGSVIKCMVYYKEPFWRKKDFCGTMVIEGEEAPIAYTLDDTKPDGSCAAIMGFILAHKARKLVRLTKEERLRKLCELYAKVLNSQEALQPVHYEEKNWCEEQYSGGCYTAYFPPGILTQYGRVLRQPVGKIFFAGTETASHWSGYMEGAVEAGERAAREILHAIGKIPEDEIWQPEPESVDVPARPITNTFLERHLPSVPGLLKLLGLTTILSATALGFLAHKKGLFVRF
In words: In vitro inhibitory concentration against Monoamine oxidase B of rat brain homogenates; value ranges from 2.8-8.3. Format: tissue-based.

For assay [3], the target named is T1, Amine oxidase [flavin-containing] A. As to the kind of experiment: In vitro inhibitory concentration against Monoamine oxidase A of rat brain homogenates; value ranges from 14-340. Format: tissue-based.
Assay [4] concerns the target T2, Amine oxidase [flavin-containing] B. In words: In vitro inhibitory concentration against Monoamine oxidase B of rat brain homogenates; value ranges from 22-530. The class given is tissue-based.
For assay [5], the target named is T1, Amine oxidase [flavin-containing] A. As to the kind of experiment: In vitro inhibitory concentration against Monoamine oxidase A of rat brain homogenates; value ranges from 0.1-0.9. Format: tissue-based.
The target of assay [6] is T2, Amine oxidase [flavin-containing] B. In words: In vitro inhibitory concentration against Monoamine oxidase B of rat brain homogenates; value ranges from 1.5-5.2. The class given is tissue-based.
Assay [7] has as its target T3, Acetylcholinesterase (Homo sapiens, UniProt P22303). As to the kind of experiment: In vitro inhibitory concentration against purified Acetylcholinesterase of human erythrocytes; value ranges from 0.79-0.93.
Assay [8] concerns the target T2, Amine oxidase [flavin-containing] B. As to the kind of experiment: In vitro inhibitory concentration against Monoamine oxidase B of rat brain homogenates; value ranges from 0.11-0.57. The class given is tissue-based. Put shortly: (§1)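 Rat brain homogenate (in 0.3 M sucrose) as enzyme source; compounds diluted 10⁻²M to 10⁻⁹M in 0.05 M phosphate buffer with 0.15 μM clorgyline; preincubated 60 min at 37 °C, then 10 μM ¹⁴C-phenylethylamine added for 20 min more; stopped with citric acid; metabolites extracted into toluene/ethyl acetate, scintillation counted; activity as % of control, tranylcypromine blank.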

In assay [9] the target is T4, Butyrylcholinesterase (Equus caballus, UniProt Q9N1N9). As to the kind of experiment: In vitro inhibitory concentration against Butyrylcholinesterase of horse serum; value ranges from 0.45-1.08. Put shortly: (§2)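 Ellman assay followed, with 200 µM butyrylthiocholine as substrate. Runs were in triplicate with four-point dose-response curves. IC50 and fiducial limits came from log concentration versus % inhibition.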
T4 sequence (Q9N1N9 whole entry): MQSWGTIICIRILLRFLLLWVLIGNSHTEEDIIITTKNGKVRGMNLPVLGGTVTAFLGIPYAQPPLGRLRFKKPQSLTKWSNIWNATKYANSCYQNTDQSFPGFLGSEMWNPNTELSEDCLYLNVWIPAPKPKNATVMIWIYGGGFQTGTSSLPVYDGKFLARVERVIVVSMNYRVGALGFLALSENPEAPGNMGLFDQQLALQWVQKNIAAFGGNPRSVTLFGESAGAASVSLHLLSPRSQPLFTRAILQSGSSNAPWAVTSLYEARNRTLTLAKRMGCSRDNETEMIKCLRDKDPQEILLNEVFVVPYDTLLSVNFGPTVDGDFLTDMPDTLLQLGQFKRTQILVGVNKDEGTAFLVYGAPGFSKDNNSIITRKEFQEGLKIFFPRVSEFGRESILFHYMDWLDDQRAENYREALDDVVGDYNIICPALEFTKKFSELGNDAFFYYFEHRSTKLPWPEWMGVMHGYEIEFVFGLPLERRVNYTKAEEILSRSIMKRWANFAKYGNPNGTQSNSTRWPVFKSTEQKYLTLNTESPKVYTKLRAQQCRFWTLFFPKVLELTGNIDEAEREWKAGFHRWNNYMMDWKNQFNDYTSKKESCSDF

Assay [10] concerns the target T1, Amine oxidase [flavin-containing] A. As to the kind of experiment: In vitro inhibitory concentration against Monoamine oxidase A of rat brain homogenates; value ranges from 0.8-3.7. Format: tissue-based.
For assay [11], the target named is T3, Acetylcholinesterase. In words: In vitro inhibitory concentration against purified Acetylcholinesterase of human erythrocytes; value ranges from 3.69-33.1.
Assay [12] addresses T2, Amine oxidase [flavin-containing] B. As to the kind of experiment: In vitro inhibitory concentration against Monoamine oxidase B of rat brain homogenates; value ranges from 75-200.
Assay [13] has as its target T3, Acetylcholinesterase. In words: In vitro inhibitory concentration against purified Acetylcholinesterase of human erythrocytes; value ranges from 26.2-5898.
Assay [14] addresses T4, Butyrylcholinesterase. As to the kind of experiment: In vitro inhibitory concentration against Butyrylcholinesterase of horse serum; value ranges from 0.28-0.30. In a few lines: as §2
Assay [15] concerns the target T3, Acetylcholinesterase.
For assay [16], the target named is T3, Acetylcholinesterase. In words: In vitro inhibitory concentration against purified Acetylcholinesterase of human erythrocytes; value ranges from 13.6-27.3.
Assay [17] addresses T1, Amine oxidase [flavin-containing] A. As to the kind of experiment: In vitro inhibitory concentration against Monoamine oxidase A of rat brain homogenates; value ranges from 12.1-17.6. Format: tissue-based.
In assay [18] the target is T4, Butyrylcholinesterase. As to the kind of experiment: In vitro inhibitory concentration against Butyrylcholinesterase of horse serum; value ranges from 1.19-8.56. Put shortly:
as §2

Assay [19] concerns the target T2, Amine oxidase [flavin-containing] B. As to the kind of experiment: In vitro inhibitory concentration against Monoamine oxidase B of rat brain homogenates; value ranges from 0.08-0.38. The class given is tissue-based. In a few lines:
as §1

For assay [20], the target named is T4, Butyrylcholinesterase. In words: In vitro inhibitory concentration against Butyrylcholinesterase of horse serum; value ranges from 0.90-0.95. In a few lines:
as §2

Assay [21] addresses T1, Amine oxidase [flavin-containing] A. As to the kind of experiment: In vitro inhibitory concentration against Monoamine oxidase A of rat brain homogenates; value ranges from 1.8-2.5. Format: tissue-based.
Assay [22] concerns the target T2, Amine oxidase [flavin-containing] B. In words: In vitro inhibitory concentration against Monoamine oxidase B of rat brain homogenates; value ranges from 9.5-17.2.
In assay [23] the target is T3, Acetylcholinesterase. As to the kind of experiment: In vitro inhibitory concentration against purified Acetylcholinesterase of human erythrocytes; value ranges from 12.6-74.0.
Assay [24] has as its target T3, Acetylcholinesterase. As to the kind of experiment: In vitro inhibitory concentration against purified Acetylcholinesterase of human erythrocytes.
The target in assay [25] is T4, Butyrylcholinesterase. In words: In vitro inhibitory concentration against Butyrylcholinesterase of horse serum; value ranges from 0.21-1.26. In a few lines:
as §2

The target in assay [26] is T1, Amine oxidase [flavin-containing] A. As to the kind of experiment: In vitro inhibitory concentration against Monoamine oxidase A of rat brain homogenates; value ranges from 2-8. Format: tissue-based.
The target is the same in assay [27]. As to the kind of experiment: In vitro inhibitory concentration against Monoamine oxidase A of rat brain homogenates; value ranges from 150-320. The class given is tissue-based.
The target of assay [28] is T2, Amine oxidase [flavin-containing] B. In words: In vitro inhibitory concentration against Monoamine oxidase B of rat brain homogenates; value ranges from 30-230. Format: tissue-based.
In assay [29] the target is T3, Acetylcholinesterase. As to the kind of experiment: In vitro inhibitory concentration against purified Acetylcholinesterase of human erythrocytes; value ranges from 7.5-19.5.
Assay [30] addresses T1, Amine oxidase [flavin-containing] A. In words: In vitro inhibitory concentration against Monoamine oxidase A of rat brain homogenates; value ranges from 370-520. The class given is tissue-based.

T3 sequence (P22303 whole entry): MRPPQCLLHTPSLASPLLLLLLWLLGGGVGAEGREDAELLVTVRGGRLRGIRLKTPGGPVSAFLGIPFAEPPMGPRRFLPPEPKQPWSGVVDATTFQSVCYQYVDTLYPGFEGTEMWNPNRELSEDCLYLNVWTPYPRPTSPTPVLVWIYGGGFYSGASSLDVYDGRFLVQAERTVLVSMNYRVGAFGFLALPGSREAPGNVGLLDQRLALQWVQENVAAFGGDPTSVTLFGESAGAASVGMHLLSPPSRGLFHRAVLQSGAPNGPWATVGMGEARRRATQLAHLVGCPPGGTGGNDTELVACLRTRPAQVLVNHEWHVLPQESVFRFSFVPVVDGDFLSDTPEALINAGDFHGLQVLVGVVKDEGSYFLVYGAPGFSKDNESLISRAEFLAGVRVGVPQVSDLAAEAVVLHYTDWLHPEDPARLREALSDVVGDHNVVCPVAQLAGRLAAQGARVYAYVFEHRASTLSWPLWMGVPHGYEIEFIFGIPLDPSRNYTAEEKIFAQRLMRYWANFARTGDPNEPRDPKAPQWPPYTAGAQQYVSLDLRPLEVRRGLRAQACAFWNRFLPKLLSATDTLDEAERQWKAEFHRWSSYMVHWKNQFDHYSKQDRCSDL

Consider `C#CCN(C)C(C)Cc1cccc(O)c1` (stereo not given), for which the results for the IC50 in assay [1] and in [2] were 8.9 µM and 4.8 µM, respectively.
As to `C#CCNCCc1cccc(O)c1`, the IC50 was 67 µM in assay [3] and 107 µM in [4].
In the case of `C#CCN(C)CCc1cccc(OC(=O)N(C)C)c1`, the IC50 in [5] turned out to be 0.3 µM; in assay [6], 2.8 µM; in [7], 0.85 µM.
For the compound `C#CCN(C)C(C)Cc1cccc(OC(=O)N(C)C2CCCCC2)c1` (stereo not given), the IC50 turned out to be 0.24 µM in assay [8], 0.67 µM in [9], 1.7 µM in assay [10] and 8.67 µM in assay [11].
For the compound `C#CCNC1CCc2ccc(OC(=O)N(C)CC)cc2C1` (stereo not given), the concentration for half-maximal inhibition (IC50) stood at 120 µM in assay [12], 204 µM in assay [13] and 0.29 µM in [14].
`CN(C)C(=O)Oc1ccc2c(c1)CC(N)CC2` (stereo not given) registered a concentration for half-maximal inhibition (IC50) in assay [15] of 3.24 µM.
On to `C#CCNC(C)Cc1cccc(OC(=O)N(C)CCC)c1` (stereo not given), for which the IC50 in [16] is 19.1 µM; in [17] it was 14.6 µM; in [18], 2.07 µM; in assay [19], 0.17 µM.
For `C#CCNC(C)Cc1cccc(OC(=O)N(C)CC)c1` (stereo not given), the IC50 in assay [20] is 0.93 µM; in assay [21], 2.1 µM; in assay [22], 12.8 µM; in [23], 33.9 µM.
As to `C#CCN(C)[C@@H]1CCc2ccc(OC(=O)N(C)CC)cc21`, the results for the IC50 in assay [24], in assay [25] and in assay [26] were 1200 µM, 0.55 µM and 4 µM, respectively.
Turning to `C#CCN[C@@H]1CCc2ccc(OC(=O)N(C)CCCC)cc21`, the figures for the IC50 in assay [27], in [28] and in assay [29] were 220 µM, 150 µM and 11.6 µM, respectively.
The compound `C#CCN[C@H]1CCc2ccc(O)cc21` came in with an IC50 in [30] of 440 µM.
